Among the data in ChEMBL document CHEMBL2046296, “Synthesis and antidepressant activity of arylalkanol-piperidine derivatives as triple reuptake inhibitors” (Eur J Med Chem, 2012) are Activity, inhibition and IC50 values, retold here.

Molecules are shown by their SMILES.

Data set [1] deals with Mus musculus. The data set is described as follows: Toxicity in mouse assessed as increase in locomotor activity at 50 mg/kg, po up to 5 mins relative to vehicle treated control. It counts as organism-based. Further details: dose 50 mg/kg, route oral. As to conditions: in vivo. The essentials: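 Mice were dosed orally at 50 mg/kg and 30 min later placed singly in new 35×35×35 cm plastic cages under dim light with sound attenuation. Activity was logged by a monitoring apparatus at intervals up to 30 min, and the 5 min point was analysed. Mean ± SEM; one-way ANOVA, Scheffe post hoc, versus control.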

Data set [2] deals with 5-hydroxytryptamine receptor 2B (Homo sapiens) (UniProt P41595). The data set is described as follows: Displacement of [3H]Mesulergine from human recombinant 5HT2B receptor expressed in CHO cells at 10 uM after 30 mins by liquid scintillation counting. In kind it is cell-based. The essentials:
(§1)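 Radioligand binding panel run by a contract lab (CEREP). Percent inhibition of specific radioligand binding was measured at a single primary test concentration of 10.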
A general note: Loss of bound radioactivity is the signal in a displacement assay; it reports binding, not function.

Data set [3] deals with 5-hydroxytryptamine receptor 5A (Homo sapiens) (UniProt P47898). The data set is described as follows: Displacement of [3H]LSD from 5HT5A receptor at 10 uM. The essentials:
as §1

Data set [4] has as its system Mus musculus. Put plainly: Antidepressant activity in mouse assessed as decrease in immobility at 10 mg/kg, po administered 30 mins prior to testing by tail suspension test relative to vehicle control. In kind it is functional. The arrangement: scale not given: the % may be the effect or the level left. The essentials:
(§2)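 Oral doses of 10–50 mg/kg (three doses) were given once, 30 min before testing. Mice were hung by adhesive tape 1 cm from the tail tip, 75 cm above the tabletop. Immobility was recorded for 5 min, scored blind, 10–12 mice per group, against vehicle controls. One-way ANOVA with Scheffe post hoc test; p<0.05 significant.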

The target in data set [5] is T1, 5-hydroxytryptamine receptor 3A (Homo sapiens) (UniProt P46098).
T1 sequence (whole entry): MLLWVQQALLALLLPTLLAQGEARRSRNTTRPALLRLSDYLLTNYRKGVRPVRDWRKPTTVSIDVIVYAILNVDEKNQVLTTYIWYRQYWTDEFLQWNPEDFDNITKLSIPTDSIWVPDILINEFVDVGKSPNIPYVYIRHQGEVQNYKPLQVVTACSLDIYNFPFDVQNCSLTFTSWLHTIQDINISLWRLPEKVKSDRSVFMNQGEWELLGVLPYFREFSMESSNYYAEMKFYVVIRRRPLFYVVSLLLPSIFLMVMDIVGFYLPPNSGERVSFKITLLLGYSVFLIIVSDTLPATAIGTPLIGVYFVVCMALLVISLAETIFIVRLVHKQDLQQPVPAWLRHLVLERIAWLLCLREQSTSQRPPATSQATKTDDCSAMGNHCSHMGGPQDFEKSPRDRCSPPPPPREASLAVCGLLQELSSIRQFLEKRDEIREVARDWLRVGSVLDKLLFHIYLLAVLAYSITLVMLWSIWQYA
Put plainly: Displacement of [3H]BRL43694 from human recombinant 5HT3 receptor expressed in CHO cells at 10 uM after 60 mins by liquid scintillation counting. It counts as cell-based. A digest of the protocol:
as §1

Data set [6] addresses T2, Muscarinic acetylcholine receptor M1 (Homo sapiens) (UniProt P11229).
T2 sequence (whole entry): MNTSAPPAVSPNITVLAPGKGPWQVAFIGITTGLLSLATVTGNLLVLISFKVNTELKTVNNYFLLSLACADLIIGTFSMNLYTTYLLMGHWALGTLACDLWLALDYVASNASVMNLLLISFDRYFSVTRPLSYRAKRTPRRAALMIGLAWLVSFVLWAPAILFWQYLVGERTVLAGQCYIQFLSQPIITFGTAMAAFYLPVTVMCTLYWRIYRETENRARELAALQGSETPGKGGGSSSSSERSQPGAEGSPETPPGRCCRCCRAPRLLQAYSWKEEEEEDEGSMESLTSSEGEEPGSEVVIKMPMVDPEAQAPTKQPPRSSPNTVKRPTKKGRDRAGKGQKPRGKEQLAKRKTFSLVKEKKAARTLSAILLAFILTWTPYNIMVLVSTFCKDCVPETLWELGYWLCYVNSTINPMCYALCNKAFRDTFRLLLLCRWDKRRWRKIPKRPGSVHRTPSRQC
The data set is described as follows: Displacement of [3H]pirenzepine from human recombinant M1 receptor expressed in CHO cells at 10 uM after 60 mins by liquid scintillation counting. In kind it is cell-based. The essentials: as §1

Data set [7] deals with Mus musculus. The data set is described as follows: Antidepressant activity in po dosed mouse assessed as decrease in immobility administered 30 mins prior to testing by tail suspension test relative to vehicle control. In kind it is functional, organism-based. The essentials:
as §2

Data set [8] deals with Beta-1 adrenergic receptor (Homo sapiens) (UniProt P08588). Put plainly: Displacement of [3H](-)CGP12177 beta1 adrenergic receptor at 10 uM. A digest of the protocol: as §1
For data set [9], the target named is 5-hydroxytryptamine receptor 1B (Homo sapiens) (UniProt P28222). Put plainly: Displacement of [I125]CYP from 5HT1B receptor at 10 uM. A digest of the protocol:
as §1

In data set [10] the target is T3, 5-hydroxytryptamine receptor 1A (Homo sapiens) (UniProt P08908).
T3 sequence (whole entry): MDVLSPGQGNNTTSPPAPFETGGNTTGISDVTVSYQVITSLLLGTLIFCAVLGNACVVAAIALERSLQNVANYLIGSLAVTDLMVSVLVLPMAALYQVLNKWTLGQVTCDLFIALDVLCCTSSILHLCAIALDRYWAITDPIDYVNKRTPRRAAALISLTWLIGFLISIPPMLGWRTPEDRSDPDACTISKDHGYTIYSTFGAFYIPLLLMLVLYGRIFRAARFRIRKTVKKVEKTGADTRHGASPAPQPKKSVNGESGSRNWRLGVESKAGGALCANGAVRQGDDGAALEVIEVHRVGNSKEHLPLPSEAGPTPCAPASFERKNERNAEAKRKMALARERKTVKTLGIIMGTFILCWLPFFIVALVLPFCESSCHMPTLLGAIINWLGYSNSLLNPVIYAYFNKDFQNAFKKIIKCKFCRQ
The data set is described as follows: Displacement of [3H]8-OH-DPAT from human recombinant 5HT1A receptor expressed in CHO cells at 10 uM after 60 mins by liquid scintillation counting. It counts as cell-based. A digest of the protocol:
as §1

For data set [11], the target named is Sodium-dependent dopamine transporter (Homo sapiens, UniProt Q01959). Put plainly: Inhibition of [3H]dopamine uptake at human DAT expressed in HEK293 cells after 10 mins by scintillation counting.
Data set [12] has as its target Beta-2 adrenergic receptor (Homo sapiens) (UniProt P07550). Put plainly: Displacement of [3H](-)CGP12177 beta2 adrenergic receptor at 10 uM. The essentials:
as §1

Data set [13] has as its target Histamine H2 receptor (Homo sapiens) (UniProt P25021). The data set is described as follows: Displacement of [I125}APT from histamine H2 receptor at 10 uM. A digest of the protocol: as §1

Chain of 5-hydroxytryptamine receptor 5A (Homo sapiens) (P47898 whole entry): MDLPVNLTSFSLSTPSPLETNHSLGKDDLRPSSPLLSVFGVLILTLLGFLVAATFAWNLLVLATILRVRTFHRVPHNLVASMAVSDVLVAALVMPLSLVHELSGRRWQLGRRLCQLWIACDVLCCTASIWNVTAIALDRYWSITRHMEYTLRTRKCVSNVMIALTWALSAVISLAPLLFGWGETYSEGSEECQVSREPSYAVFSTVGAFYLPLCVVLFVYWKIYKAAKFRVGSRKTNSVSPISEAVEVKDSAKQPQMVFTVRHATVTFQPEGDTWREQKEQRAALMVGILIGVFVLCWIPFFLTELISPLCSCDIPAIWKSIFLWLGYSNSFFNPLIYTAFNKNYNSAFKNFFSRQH
Chain of Beta-1 adrenergic receptor (Homo sapiens) (P08588 whole entry, looked up): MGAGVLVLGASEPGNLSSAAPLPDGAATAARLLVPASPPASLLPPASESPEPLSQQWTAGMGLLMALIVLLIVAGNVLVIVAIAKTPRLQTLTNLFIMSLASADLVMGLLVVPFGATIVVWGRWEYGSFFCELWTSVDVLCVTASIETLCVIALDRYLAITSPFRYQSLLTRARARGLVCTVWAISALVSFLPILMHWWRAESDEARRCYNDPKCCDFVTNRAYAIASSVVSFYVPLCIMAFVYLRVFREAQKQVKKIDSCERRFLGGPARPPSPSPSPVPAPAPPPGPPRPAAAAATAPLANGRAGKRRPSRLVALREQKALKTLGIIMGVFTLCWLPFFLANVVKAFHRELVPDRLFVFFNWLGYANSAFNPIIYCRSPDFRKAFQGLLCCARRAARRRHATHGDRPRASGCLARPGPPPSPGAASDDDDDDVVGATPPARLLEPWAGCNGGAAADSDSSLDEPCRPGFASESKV
Chain of 5-hydroxytryptamine receptor 1B (Homo sapiens) (P28222 whole entry): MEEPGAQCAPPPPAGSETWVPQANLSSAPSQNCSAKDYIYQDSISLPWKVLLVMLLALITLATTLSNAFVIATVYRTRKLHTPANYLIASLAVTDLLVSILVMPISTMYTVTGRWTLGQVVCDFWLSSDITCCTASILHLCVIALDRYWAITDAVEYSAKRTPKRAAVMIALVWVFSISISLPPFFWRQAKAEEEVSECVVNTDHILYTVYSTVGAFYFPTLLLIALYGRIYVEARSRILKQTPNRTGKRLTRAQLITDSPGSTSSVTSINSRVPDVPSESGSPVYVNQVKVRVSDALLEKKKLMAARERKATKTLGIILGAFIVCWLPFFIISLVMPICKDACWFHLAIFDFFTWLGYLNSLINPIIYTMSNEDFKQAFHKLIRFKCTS
Chain of Beta-2 adrenergic receptor (Homo sapiens) (P07550 whole entry, looked up): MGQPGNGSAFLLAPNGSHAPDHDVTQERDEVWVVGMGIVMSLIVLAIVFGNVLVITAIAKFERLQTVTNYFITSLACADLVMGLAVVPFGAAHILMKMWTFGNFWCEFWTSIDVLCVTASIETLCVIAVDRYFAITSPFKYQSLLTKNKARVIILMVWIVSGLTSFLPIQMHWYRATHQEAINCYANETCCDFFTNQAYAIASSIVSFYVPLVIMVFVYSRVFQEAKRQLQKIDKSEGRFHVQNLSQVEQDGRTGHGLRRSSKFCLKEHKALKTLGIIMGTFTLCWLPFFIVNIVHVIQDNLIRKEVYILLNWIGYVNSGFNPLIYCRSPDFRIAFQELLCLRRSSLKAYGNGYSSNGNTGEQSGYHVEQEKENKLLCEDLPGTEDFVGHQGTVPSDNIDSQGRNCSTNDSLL
Chain of Histamine H2 receptor (Homo sapiens) (P25021 whole entry): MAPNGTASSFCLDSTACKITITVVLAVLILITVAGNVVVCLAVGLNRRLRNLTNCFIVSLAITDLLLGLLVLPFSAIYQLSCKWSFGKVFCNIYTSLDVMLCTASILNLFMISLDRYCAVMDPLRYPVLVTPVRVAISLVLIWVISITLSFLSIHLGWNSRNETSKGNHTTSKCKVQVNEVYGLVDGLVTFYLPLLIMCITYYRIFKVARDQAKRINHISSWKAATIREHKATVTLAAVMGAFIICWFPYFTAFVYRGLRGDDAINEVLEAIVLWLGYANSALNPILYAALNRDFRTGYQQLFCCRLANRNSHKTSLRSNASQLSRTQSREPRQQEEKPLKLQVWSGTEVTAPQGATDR
Chain of Sodium-dependent dopamine transporter (Q01959 whole entry): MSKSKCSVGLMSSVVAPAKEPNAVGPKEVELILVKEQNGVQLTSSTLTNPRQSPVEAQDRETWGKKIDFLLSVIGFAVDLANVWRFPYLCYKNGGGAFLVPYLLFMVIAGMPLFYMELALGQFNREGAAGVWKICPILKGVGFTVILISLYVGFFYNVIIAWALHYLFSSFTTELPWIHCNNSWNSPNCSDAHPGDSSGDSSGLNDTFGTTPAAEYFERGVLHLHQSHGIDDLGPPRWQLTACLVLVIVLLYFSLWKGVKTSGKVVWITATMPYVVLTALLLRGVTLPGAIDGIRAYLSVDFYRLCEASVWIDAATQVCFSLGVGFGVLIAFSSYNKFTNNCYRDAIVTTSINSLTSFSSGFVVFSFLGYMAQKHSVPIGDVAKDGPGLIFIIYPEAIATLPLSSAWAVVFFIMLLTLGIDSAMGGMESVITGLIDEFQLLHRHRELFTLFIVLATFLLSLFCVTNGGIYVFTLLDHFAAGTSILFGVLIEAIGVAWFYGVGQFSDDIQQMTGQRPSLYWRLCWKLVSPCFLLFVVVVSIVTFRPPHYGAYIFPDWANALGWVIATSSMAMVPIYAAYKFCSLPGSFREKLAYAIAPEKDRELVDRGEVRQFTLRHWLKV
Chain of 5-hydroxytryptamine receptor 2B (Homo sapiens) (P41595 whole entry): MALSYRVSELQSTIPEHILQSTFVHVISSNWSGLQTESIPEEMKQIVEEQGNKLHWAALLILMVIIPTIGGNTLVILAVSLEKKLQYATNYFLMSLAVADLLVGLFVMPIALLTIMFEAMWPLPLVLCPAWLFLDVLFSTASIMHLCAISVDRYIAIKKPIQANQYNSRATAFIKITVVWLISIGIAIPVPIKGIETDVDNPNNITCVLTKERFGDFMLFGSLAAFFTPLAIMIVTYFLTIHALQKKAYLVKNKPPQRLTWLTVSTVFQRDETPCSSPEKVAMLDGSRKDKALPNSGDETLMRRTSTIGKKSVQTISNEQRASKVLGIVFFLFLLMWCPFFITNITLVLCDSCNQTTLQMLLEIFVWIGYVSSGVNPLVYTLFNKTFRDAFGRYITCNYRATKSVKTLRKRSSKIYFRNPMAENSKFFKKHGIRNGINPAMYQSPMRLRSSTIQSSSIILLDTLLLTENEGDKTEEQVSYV

As a reminder, the inhibition is the percentage by which the read-out fell short of the control. As a reminder, the IC50 is the midpoint of a concentration-inhibition curve. Take `OC(CCN1CCC(O)(Cc2ccccc2)CC1)c1ccc(Cl)c(Cl)c1` (racemic): the Activity entry was “Non-toxic” in the data set on Mus musculus [1], 33% with Mus musculus [4] and “Dose-dependent effect” in the data set with Mus musculus [7]. In addition, the inhibition in data set [2] turned out to be 4.9%; in data set [3], 41.6%; in data set [5] it was 14.1%; in data set [6] it was 34.2%; in data set [8], 15.3%; in data set [9], 9.7%. Further, the inhibition in data set [10] worked out at 27.3%; in data set [12] it was 14.7%; in [13], 6.7%. The same molecule came in with an IC50 in [11] of 564 nM.
For the molecule `COc1ccc2cc(C(O)CCN3CC=C(Cc4ccccc4)CC3)ccc2c1Cl` (racemic), the Activity result with Mus musculus [1] is “Non-toxic”; in the data set with Mus musculus [4] it was 21%; in the data set on Mus musculus [7] it was “Dose-dependent effect”. In addition, the inhibition in data set [5] was determined as 0.5%; in data set [6], 57.8%; in data set [8], 46.7%; in data set [9], 10.2%; in data set [10], 46.5%; in data set [12], 28.5%. For the same molecule, the inhibition in [13] came to 33.2%. Further, it took 346 nM to reach half-maximal inhibition in [11] (IC50).
On to `OC(CCN1CC=C(Cc2ccccc2)CC1)c1ccc(Cl)c(Cl)c1` (racemic), for which the Activity entry is on record as “Non-toxic” in the data set with Mus musculus [1] and 24% in the data set with Mus musculus [4]. For the same molecule, the inhibition in data set [2] came to 33.5%; in [5] it was 25.1%; in data set [6], 10.7%; in data set [8], 58.9%; in data set [9] it was 0.6%; in data set [10] it was 10.3%. Further, the inhibition in data set [12] was 62.3%; in [13], 15.6%. In addition, the IC50 in data set [11] came to 689 nM.
As for `OC(CCN1CC=C(Cc2ccccc2)CC1)c1cc2ccccc2s1` (racemic), the Activity result with Mus musculus [1] is “Non-toxic”; with Mus musculus [4], 14%. The inhibition in data set [2] is 6.1%; in data set [3], 0.2%; in [5], 10.6%; in data set [6] it was 31.2%; in data set [8], 41.2%; in [10], 65.4%. Besides, the values for the inhibition in [12] and in [13] were 16.7% and 8.2%, respectively. Moreover, half-maximal inhibition in data set [11] (IC50) was put at 491 nM.
As to `OC(CCN1CC=C(Cc2ccccc2)CC1)c1csc2ccccc12` (racemic), the Activity result is “Non-toxic” with Mus musculus [1], 32% in the data set with Mus musculus [4] and “Dose-dependent effect” in the data set with Mus musculus [7]. Also, the inhibition in data set [2] was 14.5%; in data set [3], 33.5%; in data set [5], 8.3%; in data set [6] it was 4.3%; in data set [8], 33.4%; in data set [9], 6.5%. Moreover, the figures for the inhibition in [10], in data set [12] and in data set [13] were 33.4%, 49.8% and 14.9%, respectively. In addition, the IC50 in data set [11] is 566 nM.
